Source: ChEMBL document CHEMBL3526035, “Role of the intestinal peptide transporter PEPT1 in oseltamivir absorption: in vitro and in vivo studies” (Drug Metab Dispos, 2012)

Legend:
[1] = Drug uptake in CHOK1 cells at 100 uM at pH 4 to 8 after 10 mins by HPLC coupled with radiodetection analysis; format: ADME, cell-based, Cricetulus griseus; conditions: chinese hamster, cho-k1, pH 4, 10 min
Outline: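 [14C]oseltamivir at 100 μM incubated with CHO-K1 cells for 10 min at 37°C in KH buffer over pH 4-8, with pH readjusted after compound addition. Washed cells were lysed in Triton X-100, radioactivity counted and normalised to protein. Three independent experiments, each run in triplicate.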

[2] = Drug uptake in CHOK1 cells expressing human PEPT1 at 100 uM after 10 mins by HPLC coupled with radiodetection analysis in presence of PEPT1 inhibitor cefadroxil; format: ADME, cell-based, Cricetulus griseus; conditions: chinese hamster, cho-k1, 10 min
Outline: (§1)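 CHO-PEPT1 and parental CHO-K1 cells were washed in KH/MES buffer, then incubated 10 min at 37°C, pH 6, with 100 µM [14C]oseltamivir alone or with 20 mM of the inhibitor. The pH was readjusted after additions. Uptake was quenched with ice-cold PBS-BSA and cells were washed and lysed in 1% Triton X-100. Lysate radioactivity was normalized to BCA protein. Three experiments on separate days, triplicate wells.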

[3] = Renal clearance in healthy human at 150 mg, po administered as single dose by HPLC-tandem mass spectrometry under fed conditions; format: ADME, organism-based, Kidney; conditions: in vivo
Outline: (§2)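 Open-label crossover food-effect study in 18 healthy volunteers (9 male, 9 female, mean age 26). Each received a single 150 mg oral dose of the marketed formulation, once fasting from midnight and once after a high-fat, high-calorie breakfast, separated by a 7–10 day washout. Plasma and urine were collected over 0–72 h and assayed by HPLC-MS/MS for oseltamivir and carboxylate.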

[4] = Drug uptake in CHOK1 cells expressing human PEPT1 at 100 uM after 10 mins by HPLC coupled with radiodetection analysis in presence of PEPT1 inhibitor valacyclovir; format: ADME, cell-based, Cricetulus griseus; conditions: chinese hamster, cho-k1, 10 min; outline: as §1
[5] = Drug uptake in CHOK1 cells at 100 uM after 10 mins by HPLC coupled with radiodetection analysis in presence of PEPT1 inhibitor Trp-Gly; format: ADME, cell-based, Cricetulus griseus; conditions: chinese hamster, cho-k1, 10 min
Outline: (§3)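 CHO-K1 cells held in KH buffer at pH 6. Incubated 10 min with [14C]oseltamivir at 100 μM, either with 20 mM Trp-Gly, valacyclovir or cefadroxil, or at 4°C (on ice) against 37°C. Quenched with ice-cold PBS-0.2% BSA, washed, lysed in 1% Triton X-100 at 60°C. Lysate counted by scintillation and normalised to BCA protein. Three experiments, each point in triplicate.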

[6] = Drug uptake in CHOK1 cells expressing human PEPT1 at 100 uM at 4 degC after 10 mins by HPLC coupled with radiodetection analysis; format: ADME, cell-based, Cricetulus griseus; conditions: chinese hamster, cho-k1, 10 min
Outline: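 100 µM [14C]oseltamivir was incubated with CHO-PEPT1 and CHO-K1 cells for 10 min in KH/MES buffer pH 6, on ice (4°C) or on a 37°C block. Uptake was stopped with ice-cold PBS-BSA, cells were washed and lysed in Triton X-100, and radioactivity was counted per mg protein (BCA). Three independent experiments.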

[7] = Drug uptake in CHOK1 cells at 100 uM after 10 mins by HPLC coupled with radiodetection analysis in presence of PEPT1 inhibitor cefadroxil; format: ADME, cell-based, Cricetulus griseus; conditions: chinese hamster, cho-k1, 10 min; outline: as §3
[8] = Drug uptake in CHOK1 cells expressing human PEPT1 at 100 uM after 10 mins by HPLC coupled with radiodetection analysis in presence of PEPT1 inhibitor Trp-Gly; format: ADME, cell-based, Cricetulus griseus; conditions: chinese hamster, cho-k1, 10 min; outline: as §1
[9] = Drug uptake in CHOK1 cells at 100 uM at 4 degC after 10 mins by HPLC coupled with radiodetection analysis; format: ADME, cell-based, Cricetulus griseus; conditions: chinese hamster, cho-k1, 10 min; outline: as §3
[10] = Tmax in healthy human at 150 mg, po administered as single dose by HPLC-tandem mass spectrometry under fasting conditions; format: ADME, organism-based; conditions: in vivo; outline: as §2
[11] = AUC(0 to 5 hrs) in juvenile breast-fed Sprague-Dawley rat at 30 mg/kg, po administered as water solution by HPLC-tandem mass spectrometry; format: ADME, organism-based; design: time < 5 hr, dose 30 mg/kg, route oral; conditions: plasma
Outline: (§4)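 7-day-old Sprague-Dawley pups (9.7-18.9 g, both sexes), 15 per group. Given 30 mg/kg by oral gavage (10 ml/kg); breast-fed pups stayed with dams, fasted pups were removed 8 h before dosing. Blood taken by cardiac puncture under isoflurane at 0.25, 0.5, 1, 2 and 5 h, n=3 per time point (composite design). Dichlorvos-treated plasma assayed by LC-MS/MS; AUC0-5h by noncompartmental analysis.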

[12] = AUC(0 to infinity) in adult fasted Sprague-Dawley rat at 30 mg/kg, po administered as water solution by HPLC-tandem mass spectrometry; format: ADME, organism-based; design: time infinity, dose 30 mg/kg, route oral; conditions: plasma
Outline: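 Adult male Sprague-Dawley rats (243-283 g), jugular-cannulated, fasted from 6 h before dosing through the 6-h study. Given 30 mg/kg orally (free base) at 10 ml/kg, n=3/group. Blood sampled at 0.25-6 h into K2EDTA with dichlorvos esterase inhibitor. Plasma assayed by LC-MS/MS (0.1-500 μg/l). Noncompartmental analysis: linear-trapezoid AUC; infinity extrapolation via log-linear terminal λz.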

[13] = Cmax in juvenile fasted Sprague-Dawley rat at 30 mg/kg, po administered as 125 mM aqueous Gly-Sar solution by HPLC-tandem mass spectrometry; format: ADME, organism-based; design: dose 30 mg/kg, route oral; conditions: in vivo; outline: as §4
[14] = Drug uptake in CHOK1 cells expressing human PEPT1 at 100 uM at pH 4 to 8 after 10 mins by HPLC coupled with radiodetection analysis; format: ADME, cell-based, Cricetulus griseus; conditions: chinese hamster, cho-k1, pH 4, 10 min
Outline: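 pH series from 4 to 8: CHO-PEPT1 and CHO-K1 cells were exposed to 100 µM [14C]oseltamivir (or 2 µM [3H]Gly-Sar) in KH/MES buffer, with pH readjusted after substrate addition, for 10 min at 37°C. Then quench in ice-cold PBS-BSA, Triton X-100 lysis and scintillation counting normalized to protein. Three independent experiments.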

[15] = Tmax in juvenile breast-fed Sprague-Dawley rat at 30 mg/kg, po administered as water solution by HPLC-tandem mass spectrometry; format: ADME, organism-based; design: dose 30 mg/kg, route oral; conditions: in vivo
Outline: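 Seven-day-old Sprague-Dawley pups, males and females, 15 per group, were gavaged with 30 mg/kg (10 ml/kg). Breast-fed pups stayed with their dams; fasted pups were removed from 8 h predose through 5 h. Cardiac blood was drawn under isoflurane at 0.25, 0.5, 1, 2 and 5 h (composite, n=3/time point), with dichlorvos added. Plasma was analyzed by HPLC-MS/MS and Tmax read graphically.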

[16] = Drug uptake in CHOK1 cells at 100 uM after 10 mins by HPLC coupled with radiodetection analysis in presence of PEPT1 inhibitor valacyclovir; format: ADME, cell-based, Cricetulus griseus; conditions: chinese hamster, cho-k1, 10 min; outline: as §3
[17] = Tmax in adult fed Sprague-Dawley rat at 30 mg/kg, po administered as solution in bovine milk by HPLC-tandem mass spectrometry; format: ADME, organism-based; design: dose 30 mg/kg, route oral; conditions: in vivo
Outline: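 Cannulated adult male Sprague-Dawley rats with chow ad libitum, 3 per vehicle, were given oral 30 mg/kg (10 ml/kg). Plasma analysis was by HPLC-MS/MS, with Tmax taken graphically from concentration-time profiles.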

Structure (SMILES)	Drug uptake [1]	Drug uptake [2]	CL renal [3] [mL/min]	Drug uptake [4]	Drug uptake [5]	Drug uptake [6]	Drug uptake [7]	Drug uptake [8]	Drug uptake [9]	Tmax [10] [h]	AUC(0-t) at 5 h [11] [ng·h/mL]	AUC(0-inf) [12] [ng·h/mL]	Cmax [13] [ng/mL]	Drug uptake [14]	Tmax [15] [h]	Drug uptake [16]	Tmax [17] [min]
CCOC(=O)C1=C[C@@H](OC(CC)CC)[C@H](NC(C)=O)[C@@H](N)C1 [OSELTAMIVIR]	Active	Not Active	385	Not Active	Not Active	Not Active	Not Active	Not Active	Not Active	0.806	20300	2710	10400	Active	1	Not Active	24.6
CCC(CC)O[C@@H]1C=C(C(=O)O)C[C@H](N)[C@H]1NC(C)=O [OSELTAMIVIR CARBOXYLATE]	–	–	218	–	–	–	–	–	–	4.37	5070	6140	2710	–	5	–	45
